Screening results from PubChem.
DENV2 CPE = protects cells from dengue virus 2 cytopathic effect. CPE inhibition, % at 9.99 µM. DENV2-infected cells, cytopathic effect rescue, plate reader. 1.7% of 350,000 active; in the data active = CPE inhibition above about 20%, passing the limit was not always enough; inconclusive = no clear call, values can overlap the other calls; tested in BHK-21 cells
SIRT5 inh = inhibitors of human sirtuin-5 desuccinylase. inhibition, % at 15 µM. Q9NXA8. Purified SirT5, succinyl-peptide AMC, trypsin-coupled fluorescence. 1.1% of 330,000 active; in the data active = inhibition above about 15%; inconclusive = no clear call, values can overlap the other calls
E-sel inducer = induces E-selectin expression in human endothelial cells. P16581. HUVEC E-selectin immunofluorescence imaging; normalized: neutral wells 0, TNF-alpha wells 100. activation, % at 7.58 µM. 0.37% of 260,000 active;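 active = mean E-selectin-positive cell signal at least 10% of the positive control, reached in at least 60% of replicates, without over 20% cell loss; inconclusive = no rule given, readout overlaps actives, possibly toxicity-flagged; inactive = the rest, including those meeting only one limit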
Target sequence (P16581 whole entry, looked up): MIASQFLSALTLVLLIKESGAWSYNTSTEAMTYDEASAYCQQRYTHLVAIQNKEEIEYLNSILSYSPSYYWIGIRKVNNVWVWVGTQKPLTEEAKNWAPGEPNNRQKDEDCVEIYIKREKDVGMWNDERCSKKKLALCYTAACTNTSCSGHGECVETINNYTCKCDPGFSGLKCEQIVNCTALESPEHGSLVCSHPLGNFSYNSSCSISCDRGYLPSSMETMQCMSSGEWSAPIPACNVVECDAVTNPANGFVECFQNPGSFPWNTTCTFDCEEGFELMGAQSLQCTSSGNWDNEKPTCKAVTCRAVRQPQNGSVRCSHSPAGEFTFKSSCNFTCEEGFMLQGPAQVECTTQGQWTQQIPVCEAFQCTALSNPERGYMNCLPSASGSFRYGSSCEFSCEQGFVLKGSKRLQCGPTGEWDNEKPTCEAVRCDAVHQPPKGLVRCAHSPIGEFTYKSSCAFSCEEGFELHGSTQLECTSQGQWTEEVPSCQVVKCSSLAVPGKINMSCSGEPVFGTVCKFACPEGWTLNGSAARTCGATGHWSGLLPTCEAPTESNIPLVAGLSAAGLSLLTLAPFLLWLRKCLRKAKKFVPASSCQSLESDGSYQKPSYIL
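Read-out: % PE-positive cells | Test system: HUVEC | Doses: One compound dose added by pin transfer | Buffer or medium: EGM-2 over gelatin coat | Signal: Immunofluorescence imaging | Benchmarks: TNF-alpha, DMSO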
Numbers stand for hits; i = inactive; ? = inconclusive; nt = not tested or not shown; ! = a repeat was not active. Sampled rows, rich in hits. Any-hit rate of the full collection: about 2.9%.

SMILES	DENV2 CPE	SIRT5 inh	E-sel inducer
Cn1c(Cc2ccccc2)nnc1SCc1cc(=O)n2ccsc2n1	i	i	i
Cn1cnc(S(=O)(=O)N[C@@H]2CC[C@H](CC(=O)NCC3CCCCC3)O[C@@H]2CO)c1	84	i	i
CN(C)CCCNC(CC(=O)Nc1cccc([N+](=O)[O-])c1)C(=O)O (centres undefined)	48.1	i	nt
O=C(C[C@H]1CC[C@@H](NC(=O)Nc2ccc(F)cc2)[C@H](CO)O1)NCCN1CCCC1	i	i	i
Cc1cc(=O)oc2cc(OCCSCCN3CCCC3)ccc12	37	i	i
COCC#Cc1ccc(CC[C@H]2O[C@H]3CC[C@H](CO)O[C@H]3C[C@H]2n2cc(C3CC3)nn2)cc1	i	i	nt
CNC(=O)CSc1nc2cccnc2n1C1CCCCC1	i	i	i
CN(C)CCCNCC(=O)c1c(-c2ccccc2)n(C)c2ccccc12	i	i	i
C[C@H]1CN([C@@H](C)CO)C(=O)c2cc(NC(=O)Cc3cn(C)c4ccccc34)ccc2O[C@H]1CN(C)Cc1ccc(C(=O)Nc2ccccc2N)cc1	i	20	i
COc1cccc(C(O)c2nc(-c3ccc(N(C)C)cc3)cs2)c1 (centres undefined)	i	i	nt
C[C@H]1CN([C@@H](C)CO)S(=O)(=O)c2ccc(C#CC3CC3)cc2O[C@@H]1CN(C)Cc1ccncc1	42	i	i
CC(=O)c1cccc(NC(=O)CNC(=O)c2cc3ccccc3o2)c1	i	i	i
CCn1nc(CC(=O)O)c2ccccc2c1=O	i	i	185
O=C(O)c1cc(=O)c2c(OCC(O)COc3cccc4oc(C(=O)O)cc(=O)c34)cccc2o1	26	i	i
O=C(C[C@H]1CC[C@@H]2[C@H](COC[C@H](O)CN2S(=O)(=O)c2ccccc2Cl)O1)NCc1ccccc1Cl	i	i	i
O=C(/C(=C/c1ccncc1)n1ccnc1)c1ccc(Cl)cc1Cl	i	i	nt
O=C(CCC1CCCC1)Nc1ccc(C(=O)NCc2cccnc2)cc1	i	i	nt
C[C@H](CO)N1C[C@H](C)[C@H](CN(C)Cc2ccc(C(=O)Nc3ccccc3N)cc2)Oc2ccc(NC(=O)Cn3cnnn3)cc2C1=O	i	i	i
Cc1ccc2nsnc2c1N	nt	nt	i
Cc1cc(C)n(CC(=O)c2cccc(N)c2)n1	i	20.3	i
COc1ccc(S(=O)(=O)Nc2ccc3c(c2)C(=O)N([C@H](C)CO)C[C@H](C)[C@@H](CN(C)Cc2ccc(Oc4ccccc4)cc2)O3)cc1	i	22	i
COc1ccc(CN(C)C[C@H]2Oc3ccc(NS(=O)(=O)c4ccccc4)cc3C(=O)N([C@@H](C)CO)C[C@@H]2C)cc1	i	i	i
O=C(O)c1cc(-c2ccc(/C=C3\NC(=O)N(c4ccccc4)C3=O)o2)ccc1Cl	i	i	nt
CC(Oc1ccc(Cl)cc1)C(=O)N1CCN(C(=O)c2ccco2)CC1 (centres undefined)	i	i	nt
CN(C)C(=O)c1cc(C(=O)c2ccc(C(F)(F)F)cc2F)c[nH]1	i	34	i
SMILES	DENV2 CPE	SIRT5 inh	E-sel inducer
O=S(=O)(c1ccc2ccccc2c1)N1CCN(Cc2ccccn2)CC1	i	i	nt
CC(/C=C1\SC(=S)N(CCC(=O)Nc2cccc(C(=O)O)c2)C1=O)=C\c1ccccc1	i	i	i
COC(=O)C[C@@H]1C[C@H]2c3cc(NC(=O)Nc4ccc(OC)cc4)ccc3O[C@H]2[C@H](CO)O1	i	nt	i
O=C(NNC(=O)c1cccc(S(=O)(=O)Nc2ccccc2F)c1)c1ccncc1	i	18	i
C[C@@H]1CN([C@@H](C)CO)C(=O)c2cccc(NC(=O)C3CCOCC3)c2O[C@@H]1CN(C)CC1CCCCC1	i	i	i
CCC(=O)N1CC(=O)N2[C@H](CO)[C@@H](c3ccc(C#CCC(C)C)cc3)[C@H]2C1	i	i	i
COc1ccc(N(CC(=O)N2CCCCCC2)S(=O)(=O)c2ccccc2[N+](=O)[O-])c(OC)c1	i	nt	i
CCN(CC)c1ccc(/C=N/NC(=O)c2nnn(-c3nonc3N)c2C(C)C)c(O)c1	i	i	nt
C[C@H](CO)N1C[C@H](C)[C@H](CN(C)C(=O)Nc2ccc(F)cc2)Oc2ccc(NC(=O)c3ccncc3)cc2CC1=O	nt	nt	i
NC(=O)CC(NC(=O)Cc1cccc2ccccc12)c1ccc(N2CCC(N3CCCCC3)CC2)c([N+](=O)[O-])c1 (centres undefined)	23.4	nt	i
O=c1[nH]c2ccccc2c(O)c1SCCO	i	18	nt
Cc1ccc(-c2ccc3c(c2)O[C@H](CN(C)C(=O)Nc2ccc(F)cc2)[C@@H](C)CN([C@@H](C)CO)S3(=O)=O)cc1	i	i	i
O=C1[C@@H](Oc2ccccc2)[C@@H](c2ccncc2)N1c1ccncc1	28	i	nt
O=C(O)c1cccc(Cn2c(Cl)c(/C=N/NC(=O)c3cccc(O)c3)sc2=O)c1	i	i	nt
COCC(=O)N(C)C[C@@H]1Oc2cc(-c3ccc(OC)cc3)ccc2S(=O)(=O)N([C@@H](C)CO)C[C@H]1C	i	i	i
Cc1noc(C)c1NC(=O)Nc1ccc2c(c1)C(=O)N([C@@H](C)CO)C[C@@H](C)[C@@H](CN(C)C)OCCCC[C@@H](C)O2	84.2	i	i
CN(C)C(=O)C[C@@H]1C=C[C@@H](NC(=O)C2CCC2)[C@@H](CO)O1	i	i	i
CC(C)OC(=O)N(C)C[C@@H]1OCc2cn(nn2)CCCC(=O)N([C@@H](C)CO)C[C@H]1C	36!	i	i
CC/C(C)=C1/NC(=O)NC1=O	?	nt	i
CC1(C)C(=O)OC(/C=C/c2cccc([N+](=O)[O-])c2)C(C)(C)C1=O (centres undefined)	i	i	i
C[C@H](CO)N1C[C@H](C)[C@@H](CN(C)C(=O)CCN2CCCCC2)Oc2ncc(C#Cc3ccccc3)cc2C1=O	i	i	i
O=C(c1ccccc1)N1CC(=O)N2[C@H](C1)[C@H](c1ccc(C#CC3CC3)cc1)[C@@H]2CO	i	i	i
CCCNC(=S)N1CCC(NC(=O)c2ccc(C)cc2)CC1	i	25	nt
O=C(Cc1cccc(NC(=O)C2CCN(C(=O)c3ccccc3)CC2)c1)Nc1cccc(C(=O)N2CCCCC2)c1	i	i	i
C=CCNc1nc(C(=O)OCC(=O)Nc2ccccc2C(F)(F)F)cs1	i	i	nt
COc1ccc(S(=O)(=O)N(C)C[C@@H]2OCCCC[C@@H](C)Oc3ccc(NC(=O)Nc4ccc(F)cc4)cc3C(=O)N([C@@H](C)CO)C[C@H]2C)cc1	i	i	i
COCCNC(=O)C1CC(c2cccc(OC)c2)=NO1 (centres undefined)	i	i	nt
CCc1nc2ccc(C(=O)NCCCn3ccnc3)cn2c1N(C)Cc1nccs1	i	i	i
